EPA's CvTdb concentration-time database

Columns and labels:
human [1] = experiment: concentration in blood after dosing
Method in brief: (§1)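 Concentration-versus-time or amount-versus-time points were compiled from published in vivo toxicokinetic studies and from two structured collections. The studies were found by PubMed searching, classifier screening and manual review. Points were mostly digitised from plot screenshots with WebPlotDigitizer, otherwise copied from tables, and kept in the reported units. Dose, route, subject details and medium were curated by hand from each paper, and sampling and analytical methods follow each source and were often unreported.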

rabbit = experiment: concentration in blood after dosing; conditions: dosed: hexachlorocyclohexane, 25 mg/kg, oral, female
Method in brief: as §1

human [2] = experiment: concentration in expired air after dosing; conditions: dosed: methyl tert-butyl ether, 15 mg, oral, male
Method in brief: as §1

human [3] = experiment: concentration in blood after dosing; negative times count back from the end of exposure; conditions: inhalation
Method in brief: as §1

rat = experiment: concentration in blood after dosing; conditions: dosed: methylene chloride, male
frog = experiment: concentration in embryo medium after dosing; conditions: dosed: musk moskene, 400 ug/L embryo medium, dermal, duration: 10 days, xenopus laevis
Method in brief: as §1

human [4] = experiment: concentration in urine after dosing; conditions: dosed: benzene, 30 mg/m^3, inhalation, duration: 4 hr, male
Method in brief: as §1

human [5] = experiment: concentration in urine after dosing; negative times count back from the end of exposure; conditions: dosed: benzene, 30 mg/m^3, inhalation, duration: 4 hr, male
Method in brief: as §1

human [6] = experiment: concentration in urine after dosing; conditions: dosed: benzene, 30 mg/m^3, inhalation, duration: 4 hr, male; remark: listed apart in the source
Method in brief: as §1

CCOC(C)(C)C [ethyl tert-butyl ether]
concentration in blood [µM], human [1], dosed: ethyl tert-butyl ether, inhalation, duration: 4 hr
Conditions	2.045 h	4.023 h	4.057 h	6.068 h	7.977 h	9.972 h	11.98 h	23.9 h	61 s	184 s
4.5 ppm	0.371	0.117	–	–	–	–	–	–	1.32	–
40.6 ppm	3.35	–	1.94	1.75	0.941	1.1	0.762	0.171	–	12

ClC1C(Cl)C(Cl)C(Cl)C(Cl)C1Cl (configuration not stated) [hexachlorocyclohexane]
rabbit
Conditions	concentration in blood [ng/mL]
168 h	9220
336 h	12300
504 h	18400
672 h	24600
840 h	33800
1008 h	39900
1176 h	46100
1344 h	52200
1512 h	58400
1680 h	64500
1848 h	70700
2016 h	86000

COC(C)(C)C [methyl tert-butyl ether]
human [2]
Conditions	concentration in expired air [µM]
0.1656 h	0.077
0.3208 h	0.077
0.5071 h	0.05141
0.6649 h	0.03325
0.8305 h	0.02815
0.9935 h	0.02117
1.508 h	0.01295
1.995 h	0.009141
2.999 h	0.00625
3.99 h	0.002876
4.996 h	0.002574
5.99 h	0.00141

dosed: methyl tert-butyl ether
Conditions	concentration in blood [µM]
human [1], 0.01 h, 38.7 ppm, inhalation, duration: 4 hr	6.65
human [1], 2 h, 4.5 ppm, inhalation, duration: 4 hr	0.643
human [1], 2.004 h, 38.7 ppm, inhalation, duration: 4 hr	2.1
human [1], 3.94 h, 4.5 ppm, inhalation, duration: 4 hr	0.354
human [1], 3.996 h, 38.7 ppm, inhalation, duration: 4 hr	1.02
human [1], 6.01 h, 4.5 ppm, inhalation, duration: 4 hr	0.174
human [1], 6.012 h, 38.7 ppm, inhalation, duration: 4 hr	0.606
human [1], 7.951 h, 4.5 ppm, inhalation, duration: 4 hr	0.084
human [1], 8.029 h, 38.7 ppm, inhalation, duration: 4 hr	0.395
human [1], 10.04 h, 38.7 ppm, inhalation, duration: 4 hr	0.328
human [1], 12.06 h, 38.7 ppm, inhalation, duration: 4 hr	0.253
human [1], 22 s, 4.5 ppm, inhalation, duration: 4 hr	1.93
human [3], 0.2914 h, 25 ppm, duration: 4 hr, male	7.86
human [3], 0.5342 h, 25 ppm, duration: 4 hr, male	6.55
human [3], 0.9123 h, 25 ppm, duration: 4 hr, male	5.51
human [3], 2.155 h, 25 ppm, duration: 4 hr, male	3.31
human [3], 6.883 h, 25 ppm, duration: 4 hr, male	0.651
human [3], 20.1 h, 25 ppm, duration: 4 hr, male	0.04

human [1], dosed: methyl tert-butyl ether, oral
Conditions	concentration in blood [µM]
0.9725 h, 5 mg	0.0994
1.015 h, 15 mg	0.685
1.991 h, 5 mg	0.0411
2.004 h, 15 mg	0.276
2.918 h, 15 mg	0.108
2.982 h, 5 mg	0.0272
3.947 h, 5 mg	0.0187
4.008 h, 15 mg	0.082
5.952 h, 5 mg	0.0131
5.987 h, 15 mg	0.0471
7.932 h, 5 mg	0.0117
7.966 h, 15 mg	0.0264
9.937 h, 5 mg	0.0101
9.945 h, 15 mg	0.0233
12 h, 15 mg	0.013
12.02 h, 5 mg	0.00899

human [3], dosed: methyl tert-butyl ether, 25 ppm, duration: 4 hr, male, during exposure
Conditions	concentration in blood [µM]
-4 h	0.117
-3.335 h	6.64
-2.225 h	7.88
-1.277 h	9.78
-0.1674 h	10.6

ClCCl [methylene chloride]
Conditions	concentration in blood [ng/mL]
human [3], 1.928 h, dosed: methylene chloride, 350 ppm, duration: 6 hr	899
human [3], 2.051 h, dosed: methylene chloride, 100 ppm, duration: 6 hr	155
human [3], 5.959 h, dosed: methylene chloride, 100 ppm, duration: 6 hr	62.4
human [3], 6.02 h, dosed: methylene chloride, 350 ppm, duration: 6 hr	342
human [3], 16.03 h, dosed: methylene chloride, 100 ppm, duration: 6 hr	12
human [3], 16.07 h, dosed: methylene chloride, 350 ppm, duration: 6 hr	77.4
human [3], 23.99 h, dosed: methylene chloride, 350 ppm, duration: 6 hr	36
human [3], 276 s, dosed: methylene chloride, 350 ppm, duration: 6 hr	5760
rat, 0.1027 h, 125 mg/kg, oral, Wistar	114000
rat, 0.1096 h, 125 mg/kg, oral, Wistar	35700
rat, 0.1406 h, 125 mg/kg, oral, Wistar	101000
rat, 0.1438 h, 125 mg/kg, oral, Wistar	37300
rat, 0.1715 h, 125 mg/kg, oral, Wistar	96200
rat, 0.1781 h, 125 mg/kg, oral, Wistar	38700
rat, 0.2228 h, 125 mg/kg, oral, Wistar	93900
rat, 0.2329 h, 125 mg/kg, oral, Wistar	39900
rat, 0.2708 h, 125 mg/kg, oral, Wistar	88100
rat, 0.2808 h, 125 mg/kg, oral, Wistar	41000
rat, 0.3223 h, 125 mg/kg, oral, Wistar	79600
rat, 0.3356 h, 125 mg/kg, oral, Wistar	39800
rat, 0.3704 h, 125 mg/kg, oral, Wistar	71100
rat, 0.3836 h, 125 mg/kg, oral, Wistar	38300
rat, 0.4252 h, 125 mg/kg, oral, Wistar	65400
rat, 0.4315 h, 125 mg/kg, oral, Wistar	34600
rat, 0.5041 h, 125 mg/kg, oral, Wistar	57100
rat, 0.5205 h, 125 mg/kg, oral, Wistar	36100
rat, 0.7539 h, 125 mg/kg, oral, Wistar	41600
rat, 0.7671 h, 125 mg/kg, oral, Wistar	27600
rat, 1.007 h, 125 mg/kg, oral, Wistar	31400
rat, 1.014 h, 125 mg/kg, oral, Wistar	24000
rat, 1.5 h, 125 mg/kg, oral, Wistar	16900
rat, 1.514 h, 125 mg/kg, oral, Wistar	14900
rat, 2.002 h, 125 mg/kg, oral, Wistar	8750
rat, 2.014 h, 125 mg/kg, oral, Wistar	9350
rat, 2.498 h, 125 mg/kg, oral, Wistar	3470
rat, 2.514 h, 125 mg/kg, oral, Wistar	11300
rat, 3.014 h, 125 mg/kg, oral, Wistar	9840
rat, 3.507 h, 125 mg/kg, oral, Wistar	6900
rat, 4.007 h, 125 mg/kg, oral, Wistar	5980
rat, 4.507 h, 125 mg/kg, oral, Wistar	4860
rat, 5 h, 125 mg/kg, oral, Wistar	1820
rat, 129 s, 125 mg/kg, oral, Wistar	59800
rat, 173 s, 125 mg/kg, oral, Wistar	15700
rat, 247 s, 125 mg/kg, oral, Wistar	29800
rat, 248 s, 125 mg/kg, oral, Wistar	101000

Conditions	concentration in blood [ng/mL]
human [3], -2.858 h, dosed: methylene chloride, 350 ppm, duration: 6 hr, during exposure	5830
human [3], -2.95 h, dosed: methylene chloride, 100 ppm, duration: 6 hr, during exposure	1090
human [3], -58 s, dosed: methylene chloride, 100 ppm, duration: 6 hr, during exposure	1020
rat, 0.5086 h, 100000 ppm, dermal, duration: 4 hr, Fischer-344	57300
rat, 0.5196 h, 60000 ppm, dermal, duration: 4 hr, Fischer-344	29800
rat, 0.5257 h, 30000 ppm, dermal, duration: 4 hr, Fischer-344	11300
rat, 1.007 h, 100000 ppm, dermal, duration: 4 hr, Fischer-344	67300
rat, 1.008 h, 60000 ppm, dermal, duration: 4 hr, Fischer-344	45900
rat, 1.013 h, 30000 ppm, dermal, duration: 4 hr, Fischer-344	21100
rat, 1.988 h, 100000 ppm, dermal, duration: 4 hr, Fischer-344	79800
rat, 1.99 h, 60000 ppm, dermal, duration: 4 hr, Fischer-344	43400
rat, 1.996 h, 30000 ppm, dermal, duration: 4 hr, Fischer-344	30000
rat, 2.977 h, 100000 ppm, dermal, duration: 4 hr, Fischer-344	97700
rat, 2.987 h, 60000 ppm, dermal, duration: 4 hr, Fischer-344	44700
rat, 2.989 h, 30000 ppm, dermal, duration: 4 hr, Fischer-344	29800
rat, 3.973 h, 100000 ppm, dermal, duration: 4 hr, Fischer-344	98100
rat, 3.974 h, 60000 ppm, dermal, duration: 4 hr, Fischer-344	52200
rat, 3.978 h, 30000 ppm, dermal, duration: 4 hr, Fischer-344	23600

Cc1c([N+](=O)[O-])cc2c(c1[N+](=O)[O-])C(C)(C)CC2(C)C [musk moskene]
frog
Conditions	concentration in embryo medium [ng/mL]
0.1638 h	353
0.2136 h	293
0.2621 h	670
95.89 h	46.5
168.63 h	226
240 h	175
240.21 h	290
240.24 h	222

Oc1ccccc1 [phenol]
Conditions	concentration in urine [µM]
human [4], 0 h	72.9
human [4], 2 h	113
human [4], 4 h	226
human [4], 6 h	207
human [4], 8 h	143
human [4], 10 h	180
human [4], 12.06 h	144
human [4], 14 h	87.1
human [4], 20.36 h	70.2
human [4], 24.06 h	112
human [4], 27.03 h	80.5
human [4], 32 h	82.7
human [4], 38.06 h	73.4
human [4], 42.55 h	45.5
human [4], 47.58 h	65.6
human [4], 52.48 h	50.5
human [5], 0 h	314
human [5], 1.939 h	244
human [5], 4 h	187
human [5], 6.061 h	200
human [5], 8 h	99.3
human [5], 10.06 h	114
human [5], 18 h	121
human [5], 24.55 h	51
human [5], 30 h	39.3
human [5], 34.12 h	38
human [5], 42.3 h	38.5
human [5], 50.48 h	52.2
human [6], 0 h	61.4
human [6], 2 h	82.2
human [6], 4 h	186
human [6], 5.939 h	193
human [6], 8 h	143
human [6], 10 h	129
human [6], 12.06 h	109
human [6], 14.36 h	102
human [6], 15.52 h	80.2
human [6], 23.33 h	176
human [6], 26.24 h	68.4
human [6], 37.03 h	45.6
human [6], 38.55 h	45
human [6], 46.55 h	87.7
human [6], 47.52 h	141
human [6], 52 h	95.1

human [5], during exposure
Conditions	concentration in urine [µM]
-4 h	23.7
-2.061 h	124

CC(C)(C)O [tert-butanol]
human [3], dosed: methyl tert-butyl ether, 25 ppm, duration: 4 hr, male
Conditions	concentration in blood [µM]
0.1966 h	14.8
0.4673 h	15.1
0.8191 h	15.4
2.091 h	14.8
6.879 h	11.6
20.02 h	4.27

human [3], dosed: methyl tert-butyl ether, 25 ppm, duration: 4 hr, male, during exposure
Conditions	concentration in blood [µM]
-3.999 h	0.0102
-3.435 h	3.36
-2.296 h	6.17
-1.076 h	10.4
-0.2367 h	13.1
